Measurements reported in ChEMBL document CHEMBL4387724, “2-Pyridineformamide N(4)-ring incorporated thiosemicarbazones inhibit MCF-7 cells by inhibiting JNK pathway” (Bioorg Med Chem Lett, 2019).
pIC50: −log10 of the molar value.

Tests used:
MCF7 [1] = test: Cytotoxicity against human MCF7 cells assessed as reduction in cell growth incubated for 72 hrs by MTT assay; format: functional, cell-based; details: MCF7, 72 h
Procedure, shortened: (§1)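 Cells grown in DMEM with 10% FBS and penicillin-streptomycin at 37 °C, 5% CO2, seeded at 3000 cells/well and attached overnight. Screening series given at 1, 3, 10, 100 μM; follow-up agent at 100 nM–3 μM; both 72 h, with 0.1% DMSO vehicle. MTT (5 mg/mL stock) added for 3 h at 37 °C, formazan dissolved in DMSO, absorbance read at 570 nm. Viability expressed as % of DMSO-treated wells from replicates.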

A-431 [2] = test: Cytotoxicity against human A431 cells assessed as reduction in cell growth incubated for 72 hrs by MTT assay; format: functional, cell-based; details: A-431, 72 h; procedure, shortened: as §1
A-375 [3] = test: Cytotoxicity against human A375 cells assessed as reduction in cell growth incubated for 72 hrs by MTT assay; format: functional, cell-based; details: A-375, 72 h; procedure, shortened: as §1
HeLa [4] = test: Cytotoxicity against human HeLa cells assessed as reduction in cell growth incubated for 72 hrs by MTT assay; format: functional, cell-based; procedure, shortened: as §1
A-375 [5] = test: Cytotoxicity against human A375 cells assessed as reduction in cell growth at 1 uM incubated for 72 hrs by MTT assay relative to control; format: functional; details: A-375, 72 h, read-out: GI; procedure, shortened: as §1
A-375 [6] = test: Cytotoxicity against human A375 cells assessed as reduction in cell growth at 3 uM incubated for 72 hrs by MTT assay relative to control; format: functional; details: A-375, 72 h, read-out: GI; procedure, shortened: as §1
A-375 [7] = test: Cytotoxicity against human A375 cells assessed as reduction in cell growth at 10 uM incubated for 72 hrs by MTT assay relative to control; format: functional; details: A-375, 72 h, read-out: GI; procedure, shortened: as §1
A-375 [8] = test: Cytotoxicity against human A375 cells assessed as reduction in cell growth at 30 uM incubated for 72 hrs by MTT assay relative to control; format: functional; details: A-375, 72 h, read-out: GI
A-375 [9] = test: Cytotoxicity against human A375 cells assessed as reduction in cell growth at 100 uM incubated for 72 hrs by MTT assay relative to control; format: functional; details: A-375, 72 h, read-out: GI; procedure, shortened: as §1
A-431 [10] = test: Cytotoxicity against human A431 cells assessed as reduction in cell growth at 1 uM incubated for 72 hrs by MTT assay relative to control; format: functional; details: A-431, 72 h, read-out: GI; procedure, shortened: as §1
A-431 [11] = test: Cytotoxicity against human A431 cells assessed as reduction in cell growth at 3 uM incubated for 72 hrs by MTT assay relative to control; format: functional; details: A-431, 72 h, read-out: GI; procedure, shortened: as §1
A-431 [12] = test: Cytotoxicity against human A431 cells assessed as reduction in cell growth at 10 uM incubated for 72 hrs by MTT assay relative to control; format: functional; details: A-431, 72 h, read-out: GI; procedure, shortened: as §1
A-431 [13] = test: Cytotoxicity against human A431 cells assessed as reduction in cell growth at 30 uM incubated for 72 hrs by MTT assay relative to control; format: functional; details: A-431, 72 h, read-out: GI
A-431 [14] = test: Cytotoxicity against human A431 cells assessed as reduction in cell growth at 100 uM incubated for 72 hrs by MTT assay relative to control; format: functional; details: A-431, 72 h, read-out: GI; procedure, shortened: as §1
HeLa [15] = test: Cytotoxicity against human HeLa cells assessed as reduction in cell growth at 1 uM incubated for 72 hrs by MTT assay relative to control; format: functional; details: read-out: GI; procedure, shortened: as §1
HeLa [16] = test: Cytotoxicity against human HeLa cells assessed as reduction in cell growth at 3 uM incubated for 72 hrs by MTT assay relative to control; format: functional; details: read-out: GI; procedure, shortened: as §1
HeLa [17] = test: Cytotoxicity against human HeLa cells assessed as reduction in cell growth at 10 uM incubated for 72 hrs by MTT assay relative to control; format: functional; details: read-out: GI; procedure, shortened: as §1
HeLa [18] = test: Cytotoxicity against human HeLa cells assessed as reduction in cell growth at 30 uM incubated for 72 hrs by MTT assay relative to control; format: functional; details: read-out: GI
HeLa [19] = test: Cytotoxicity against human HeLa cells assessed as reduction in cell growth at 100 uM incubated for 72 hrs by MTT assay relative to control; format: functional; details: read-out: GI; procedure, shortened: as §1
MCF7 [20] = test: Cytotoxicity against human MCF7 cells assessed as reduction in cell growth at 1 uM incubated for 72 hrs by MTT assay relative to control; format: functional; details: MCF7, 72 h, read-out: GI; procedure, shortened: as §1
MCF7 [21] = test: Cytotoxicity against human MCF7 cells assessed as reduction in cell growth at 3 uM incubated for 72 hrs by MTT assay relative to control; format: functional; details: MCF7, 72 h, read-out: GI; procedure, shortened: as §1
MCF7 [22] = test: Cytotoxicity against human MCF7 cells assessed as reduction in cell growth at 10 uM incubated for 72 hrs by MTT assay relative to control; format: functional; details: MCF7, 72 h, read-out: GI; procedure, shortened: as §1
MCF7 [23] = test: Cytotoxicity against human MCF7 cells assessed as reduction in cell growth at 30 uM incubated for 72 hrs by MTT assay relative to control; format: functional; details: MCF7, 72 h, read-out: GI
MCF7 [24] = test: Cytotoxicity against human MCF7 cells assessed as reduction in cell growth at 100 uM incubated for 72 hrs by MTT assay relative to control; format: functional; details: MCF7, 72 h, read-out: GI; procedure, shortened: as §1

Row | SMILES | pIC50 (MCF7 [1]) | pIC50 (A-431 [2]) | pIC50 (A-375 [3]) | pIC50 (HeLa [4]) | inhibition of growth at 1 µM (A-375 [5]) | inhibition of growth at 3 µM (A-375 [6]) | inhibition of growth at 10 µM (A-375 [7]) | inhibition of growth at 30 µM (A-375 [8]) | inhibition of growth at 100 µM (A-375 [9]) | inhibition of growth at 1 µM (A-431 [10]) | inhibition of growth at 3 µM (A-431 [11]) | inhibition of growth at 10 µM (A-431 [12]) | inhibition of growth at 30 µM (A-431 [13]) | inhibition of growth at 100 µM (A-431 [14]) | inhibition of growth at 1 µM (HeLa [15]) | inhibition of growth at 3 µM (HeLa [16]) | inhibition of growth at 10 µM (HeLa [17]) | inhibition of growth at 30 µM (HeLa [18]) | inhibition of growth at 100 µM (HeLa [19]) | inhibition of growth at 1 µM (MCF7 [20]) | further results
1 | N/C(=N\NC(=S)N1CCOCC1)c1ccc(F)cn1 | 4.66 | 5.40 | 5.82 | 5.77 | 44.5% | 66.4% | 70.3% | 85.9% | 86.2% | 31.8% | 47% | 66.9% | 82.3% | 85.6% | 21.4% | 59.7% | 81.9% | 84.5% | 81.2% | 12.4% | inhibition of growth at 3 µM (MCF7 [21]): 33.9%; inhibition of growth at 10 µM (MCF7 [22]): 39.5%; inhibition of growth at 30 µM (MCF7 [23]): 56.7%; inhibition of growth at 100 µM (MCF7 [24]): 61.5%
2 | Cc1ccnc(/C(N)=N/NC(=S)N2CCCC2)c1 | 5.92 | 6.05 | 6.14 | 5.72 | 69% | 80% | 86% | 87.9% | 88.8% | 58.5% | 63% | 71.2% | 84.2% | 86.9% | 25.9% | 52.1% | 67% | 86.4% | 88.1% | 49% | inhibition of growth at 3 µM (MCF7 [21]): 57.7%; inhibition of growth at 10 µM (MCF7 [22]): 63.6%; inhibition of growth at 30 µM (MCF7 [23]): 82.2%; inhibition of growth at 100 µM (MCF7 [24]): 87.7%
3 | N/C(=N\NC(=S)N1CCCCCC1)c1ccc(F)cn1 | 4.68 | 6.00 | 6.02 | 6.05 | 51.8% | 66.6% | 72.2% | 80% | 85.7% | 50.3% | 62.4% | 64.4% | 81.3% | 83.5% | 50% | 65.1% | 83.2% | 84.5% | 85.6% | 16.8% | inhibition of growth at 3 µM (MCF7 [21]): 24.3%; inhibition of growth at 10 µM (MCF7 [22]): 26.8%; inhibition of growth at 30 µM (MCF7 [23]): 68.2%; inhibition of growth at 100 µM (MCF7 [24]): 79%
